According to ChEMBL document CHEMBL4145619, “Computer-Assisted Discovery of Retinoid X Receptor Modulating Natural Products and Isofunctional Mimetics” (J Med Chem, 2018):
The source made the active and inactive calls. No cut-off for these calls is given here.

Tests used:
Format in all cases: cell-based
[1] = molecular target: T1, Retinoic acid receptor RXR-beta (Homo sapiens, UniProt P28702); test: Transactivation of human Gal4-fused RXRbeta LBD expressed in HEK293T cells after 12 to 14 hrs by dual-glo luciferase assay
T1 sequence (P28702 whole entry): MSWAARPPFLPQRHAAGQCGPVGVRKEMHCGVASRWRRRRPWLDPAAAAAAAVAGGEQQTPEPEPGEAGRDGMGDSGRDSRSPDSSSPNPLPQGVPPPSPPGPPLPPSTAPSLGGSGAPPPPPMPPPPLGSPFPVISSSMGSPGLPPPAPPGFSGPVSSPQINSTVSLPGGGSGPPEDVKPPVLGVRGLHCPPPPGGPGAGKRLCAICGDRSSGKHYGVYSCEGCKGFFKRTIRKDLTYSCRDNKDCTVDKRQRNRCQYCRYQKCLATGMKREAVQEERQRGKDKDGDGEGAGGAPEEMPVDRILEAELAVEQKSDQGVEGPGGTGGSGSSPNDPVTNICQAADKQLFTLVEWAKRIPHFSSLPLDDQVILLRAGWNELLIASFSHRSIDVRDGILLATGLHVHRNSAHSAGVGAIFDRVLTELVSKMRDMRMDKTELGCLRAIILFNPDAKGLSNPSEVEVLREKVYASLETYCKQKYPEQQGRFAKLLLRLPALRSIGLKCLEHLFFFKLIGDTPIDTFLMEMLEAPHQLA
Outline: (§1)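 Gal4-hybrid reporter gene assay in HEK293T cells with the RXRα, RXRβ or RXRγ construct. Dose–response curves give EC50 and fold activation as mean ± SEM from n ≥ 4 independent experiments in duplicate.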

[2] = molecular target: T2, Retinoic acid receptor RXR-alpha (Homo sapiens, UniProt P19793); test: Transactivation of human Gal4-fused RXRalpha LBD expressed in HEK293T cells after 12 to 14 hrs by dual-glo luciferase assay; outline: as §1
T2 sequence (P19793 whole entry): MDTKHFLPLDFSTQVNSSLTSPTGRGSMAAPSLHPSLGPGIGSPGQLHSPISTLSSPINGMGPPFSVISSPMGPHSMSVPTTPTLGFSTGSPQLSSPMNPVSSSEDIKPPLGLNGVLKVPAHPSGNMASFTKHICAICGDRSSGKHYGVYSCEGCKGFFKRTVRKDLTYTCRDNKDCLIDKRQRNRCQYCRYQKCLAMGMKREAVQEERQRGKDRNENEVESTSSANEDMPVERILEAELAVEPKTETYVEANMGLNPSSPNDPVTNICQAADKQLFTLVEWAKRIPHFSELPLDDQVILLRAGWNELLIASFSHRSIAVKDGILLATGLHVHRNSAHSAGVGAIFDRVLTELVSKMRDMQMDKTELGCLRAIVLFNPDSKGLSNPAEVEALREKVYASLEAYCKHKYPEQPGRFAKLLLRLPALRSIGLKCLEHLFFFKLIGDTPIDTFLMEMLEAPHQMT

[3] = molecular target: T3, Retinoid X receptor (Homo sapiens) (UniProt P28702+P48443+P19793); test: Transactivation of RXR in human HepG2 cells assessed as induction of apoE mRNA expression at 30 uM after 8 hrs by qRT-PCR analysis
Outline: (§2)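 HepG2 cells were treated and ABCA1 or ApoE mRNA levels measured. Results are given as mean fold induction versus 0.1% DMSO vehicle ± SEM, n = 3. Significance was set at p < 0.05, 0.01 or 0.001.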

[4] = molecular target: T4, Retinoic acid receptor RXR-gamma (Homo sapiens, UniProt P48443); test: Transactivation of human Gal4-fused RXRgamma LBD expressed in HEK293T cells after 12 to 14 hrs by dual-glo luciferase assay; outline: as §1
T4 sequence (P48443 whole entry): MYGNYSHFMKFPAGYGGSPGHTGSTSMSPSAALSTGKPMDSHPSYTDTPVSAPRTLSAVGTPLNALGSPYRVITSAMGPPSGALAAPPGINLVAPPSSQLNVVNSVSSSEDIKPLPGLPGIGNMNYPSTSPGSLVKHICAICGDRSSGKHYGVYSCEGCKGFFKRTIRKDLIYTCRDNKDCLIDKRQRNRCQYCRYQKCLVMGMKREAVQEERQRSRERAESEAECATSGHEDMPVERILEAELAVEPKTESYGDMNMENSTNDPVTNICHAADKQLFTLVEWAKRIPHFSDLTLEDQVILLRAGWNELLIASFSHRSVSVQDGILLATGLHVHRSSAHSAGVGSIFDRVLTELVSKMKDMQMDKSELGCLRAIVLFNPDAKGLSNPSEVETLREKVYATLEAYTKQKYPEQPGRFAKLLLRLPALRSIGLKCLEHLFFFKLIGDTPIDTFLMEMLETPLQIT

[5] = molecular target: T5, Retinoic acid receptor RXR-alpha (Homo sapiens) (UniProt P19793); test: Transactivation of human Gal4-fused RXRalpha LBD expressed in HEK293T cells at 30 uM after 12 to 14 hrs by dual-glo luciferase assay
T5 sequence (whole entry): T2 sequence (P19793 whole entry)
Outline: (§3)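 Single-concentration selectivity profiling in Gal4-hybrid reporter gene assays in HEK293T cells. Each nuclear receptor construct (RAR, PPAR, LXR, FXR, CAR, VDR, PXR, RXR) was tested at 30 μM.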

HepG2 = test: Cytotoxicity against human HepG2 cells assessed as reduction in cell viability up to 100 uM after 48 hrs by WST1 assay; settings: hepg2, 48 h
[6] = molecular target: T5, Retinoic acid receptor RXR-alpha (Homo sapiens); test: Transactivation of human Gal4-fused RXRalpha LBD expressed in HEK293T cells after 12 to 14 hrs by dual-glo luciferase assay relative to bexarotene
[7] = molecular target: T6, Retinoic acid receptor RXR-gamma (Homo sapiens) (UniProt P48443); test: Transactivation of human Gal4-fused RXRgamma LBD expressed in HEK293T cells after 12 to 14 hrs by dual-glo luciferase assay relative to bexarotene
T6 sequence (whole entry): T4 sequence (P48443 whole entry)

[8] = molecular target: T3, Retinoid X receptor (Homo sapiens); test: Transactivation of RXR in human HepG2 cells assessed as induction of ABCA1 mRNA expression at 30 uM after 8 hrs by qRT-PCR analysis; outline: as §2
[9] = molecular target: T7, Retinoic acid receptor RXR-beta (Homo sapiens) (UniProt P28702); test: Transactivation of human Gal4-fused RXRbeta LBD expressed in HEK293T cells after 12 to 14 hrs by dual-glo luciferase assay relative to bexarotene
T7 sequence (whole entry): T1 sequence (P28702 whole entry)

[10] = molecular target: T5, Retinoic acid receptor RXR-alpha (Homo sapiens); test: Transactivation of human Gal4-fused RXRalpha LBD expressed in HEK293T cells at 50 uM after 12 to 14 hrs by dual-glo luciferase assay
[11] = molecular target: T6, Retinoic acid receptor RXR-gamma (Homo sapiens); test: Transactivation of human Gal4-fused RXRgamma LBD expressed in HEK293T cells at 50 uM after 12 to 14 hrs by dual-glo luciferase assay
[12] = molecular target: T7, Retinoic acid receptor RXR-beta (Homo sapiens); test: Transactivation of human Gal4-fused RXRbeta LBD expressed in HEK293T cells at 50 uM after 12 to 14 hrs by dual-glo luciferase assay
[13] = molecular target: T3, Retinoid X receptor (Homo sapiens); test: Transactivation of RXR in human HepG2 cells assessed as induction of ABCA1 mRNA expression at 10 uM after 8 hrs by qRT-PCR analysis; outline: as §2
[14] = molecular target: T3, Retinoid X receptor (Homo sapiens); test: Transactivation of RXR in human HepG2 cells assessed as induction of apoE mRNA expression at 10 uM after 8 hrs by qRT-PCR analysis; outline: as §2
[15] = molecular target: T8, Peroxisome proliferator-activated receptor gamma (Homo sapiens) (UniProt P37231); test: Transactivation of human Gal4-fused PPARgamma LBD expressed in HEK293T cells at 30 uM after 12 to 14 hrs by dual-glo luciferase assay; outline: as §3
T8 sequence (whole entry): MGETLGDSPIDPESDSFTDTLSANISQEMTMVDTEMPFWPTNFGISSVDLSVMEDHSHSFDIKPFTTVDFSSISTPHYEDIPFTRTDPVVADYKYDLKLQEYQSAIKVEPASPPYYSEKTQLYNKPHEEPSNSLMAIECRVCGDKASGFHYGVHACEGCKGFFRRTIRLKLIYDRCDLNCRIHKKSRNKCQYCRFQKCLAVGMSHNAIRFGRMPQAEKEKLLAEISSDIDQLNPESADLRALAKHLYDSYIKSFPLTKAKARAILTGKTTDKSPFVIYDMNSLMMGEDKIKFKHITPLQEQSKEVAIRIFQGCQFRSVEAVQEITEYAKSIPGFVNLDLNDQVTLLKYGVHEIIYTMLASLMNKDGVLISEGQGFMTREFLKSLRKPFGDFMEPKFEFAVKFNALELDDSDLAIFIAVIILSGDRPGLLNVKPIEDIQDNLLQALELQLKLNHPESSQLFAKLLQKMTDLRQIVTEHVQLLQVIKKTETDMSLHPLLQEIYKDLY

| EC50 [1] | EC50 [2] | EC50 [4] | fold change (FC) [6] | fold change (FC) [7] | fold change (FC) [9] | SMILES | other results |
| --- | --- | --- | --- | --- | --- | --- | --- |
| – | – | – | 69 | 44 | 121 | Cc1c2c(n(-c3ccc(CC(=O)O)cc3)c1C)CCC(F)(F)C2 | Activity [13]: Active; Activity [14]: Active |
| 13.9 µM | 23.6 µM | 27.2 µM | 26 | 11 | 30 | Cc1ccc(-n2c(C)c(C)c3c2CCC(F)(F)C3)cc1O | – |
| 2.2 µM | 9.1 µM | 2.5 µM | 56 | 7 | 64 | Cc1c2c(n(-c3ccc(CCCC(=O)O)cc3)c1C)CCC(F)(F)C2 | – |
| 27.1 µM | 24 µM | 50 µM | 69 | 18 | 99 | Cc1c2c(n(C[C@H]3CC[C@H](C(=O)O)CC3)c1C)CCC(F)(F)C2 | – |
| 42 µM | 42 µM | 42 µM | 9 | 6 | 6 | CC(C)c1ccc2c(c1)CC[C@H]1[C@](C)(C(=O)O)CCC[C@]21C [DEHYDROABIETIC ACID] | Activity [3]: Active; Activity [5]: Active; Activity [15]: Active; Activity (HepG2): Toxic; Activity [8]: Active |

Further lines, the compound ahead of its results:

| SMILES | EC50 [1] | EC50 [2] | EC50 [4] | fold change (FC) [6] | fold change (FC) [7] | fold change (FC) [9] | other results |
| --- | --- | --- | --- | --- | --- | --- | --- |
| C=C[C@@]1(C)CC[C@H]2C(=CC[C@@H]3[C@]2(C)CCC[C@@]3(C)C(=O)O)C1 [ISOPIMARIC ACID] | 32 µM | 26 µM | 33 µM | 13 | 7 | 7 | Activity [3]: Active; Activity [5]: Active; Activity (HepG2): Toxic; Activity [8]: Active |
| CCC(C)[C@@H]1C(=O)/C(=C(/O)[C@@H]2[C@@H]3[C@H](C)C[C@H](C)C[C@@H]3C=C[C@@H]2[C@]2(C)O[C@H]2C)C(=O)N1C (some centres undefined) | – | – | – | – | – | – | Activity [10]: inactive |
| Cc1ccc(C)n1C(CC1CCCC1)C(=O)O (centres undefined) | – | – | – | – | – | – | Activity [11]: inactive; Activity [10]: inactive; Activity [12]: inactive |
| CC(C)=C(C)c1ccc(-c2cnc(CCC(=O)O)o2)cc1 | 16 µM | 8 µM | 14 µM | 2.8 | 2 | 3.2 | – |
| Cc1ccc(C)n1-c1ccc(CCCC(=O)O)cc1 | 6.6 µM | 4.3 µM | 24.8 µM | 31 | 11 | 48 | – |
| Cc1ccc(C)n1-c1ccc(SCC(=O)O)cc1 | > 30 µM | > 30 µM | – | – | – | – | Activity [11]: inactive |
| C/C=C/c1ccc2c(c1)[C@@H](C)[C@H](c1ccc(O)cc1)O2 | – | – | – | – | – | – | Activity [10]: inactive |
